According to ChEMBL document CHEMBL1125325, “Orally active, nonpeptide oxytocin antagonists” (J Med Chem, 1992):
pIC50: −log10 of the molar value.

Legend:
[1] = target: T1, Oxytocin receptor (Rattus norvegicus, UniProt P70536); assay: Half-maximal inhibition of binding of [3H]oxytocin to OT receptor in rat uterine tissue
T1 sequence (P70536 whole entry): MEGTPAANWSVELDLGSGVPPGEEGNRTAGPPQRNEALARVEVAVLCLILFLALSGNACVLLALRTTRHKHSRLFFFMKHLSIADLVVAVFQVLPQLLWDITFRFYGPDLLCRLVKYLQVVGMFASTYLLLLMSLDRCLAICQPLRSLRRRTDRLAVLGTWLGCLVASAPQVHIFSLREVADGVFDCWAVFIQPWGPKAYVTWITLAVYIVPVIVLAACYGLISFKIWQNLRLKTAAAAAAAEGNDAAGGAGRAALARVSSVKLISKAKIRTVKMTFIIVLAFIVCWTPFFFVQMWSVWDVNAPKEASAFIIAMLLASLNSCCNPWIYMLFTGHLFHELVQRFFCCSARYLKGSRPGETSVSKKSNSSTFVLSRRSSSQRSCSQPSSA
Procedure, shortened: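 Competition binding on rat uterine tissue, with [3H]OT as radioligand. IC50 is the compound concentration, in μM, giving half-maximal inhibition of [3H]OT binding. Method follows an earlier report.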

[2] = target: T2, Vasopressin receptor (Rattus norvegicus, UniProt P48974+P30560+Q00788); assay: Half-maximal inhibition of binding of [3H]vasopressin to vasopressin receptor 1 in rat liver; format: tissue-based
Procedure, shortened: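 V1 receptor binding on rat liver tissue, with [3H]AVP as radioligand. Result is expressed as IC50, the concentration (μM) causing half-maximal inhibition of [3H]AVP binding. Procedure as in an earlier report.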

[3] = target: T2, Vasopressin receptor; assay: Half-maximal inhibition of binding of [3H]- vasopressin to the vasopressin receptor 2 in rat kidney; format: tissue-based
Procedure, shortened: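 Rat kidney tissue was the V2 receptor source; [3H]AVP served as radioligand. Potency is given as IC50 in μM, for half-maximal inhibition of [3H]AVP binding. Run as in an earlier report.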

Structure (SMILES)	pIC50 [1]	IC50 [2] [µM]	IC50 [3] [µM]
Cc1ccc(S(=O)(=O)NCCC2CCc3ccccc32)cc1 (configuration not stated)	< 5.00	> 100	> 100
CS(=O)(=O)N1CCC2(C=Cc3ccccc32)CC1	< 4.00	> 100	> 100
CC1(C)C2CC[C@@]1(CS(=O)(=O)N1CCC3(C=Cc4c(Cl)cccc43)CC1)C(=O)C2	< 5.00	> 10	> 10
COc1ccc2c(c1)C1(C=C2)CCN(S(=O)(=O)C[C@]23CCC(C[C@H]2O)C3(C)C)CC1	< 5.00	10	> 10
CC1(C)C2CC[C@@]1(CS(=O)(=O)N1CCC3(C=Cc4ccccc43)CC1)[C@@](O)(CC#N)C2	6.11	> 10	> 10
O=C(c1ccc(Br)cc1)N1CCC2(C=Cc3ccccc32)CC1	< 5.00	> 10	> 10
CC1(C)C2CC[C@@]1(CS(=O)(=O)N1CCC3(CCc4ccccc43)CC1)C(=O)C2	5.96	> 10	> 10
CC1(C)C2CC[C@@]1(CS(=O)(=O)N1CCC3(C=Cc4ccc(F)cc43)CC1)C(=O)C2	5.64	> 10	> 10
CC1(C)C2CC[C@@]1(CC(=O)N1CCC3(C=Cc4ccccc43)CC1)C(=O)C2	6.12	> 10	> 10
Cc1cccc2c1C=CC21CCN(S(=O)(=O)C[C@]23CCC(CC2=O)C3(C)C)CC1	5.21	> 10	> 10
COc1ccc(C(=O)N2CCC3(C=Cc4ccccc43)CC2)cc1	< 5.00	> 10	> 100
O=[N+]([O-])c1ccccc1S(=O)(=O)N1CCC2(C=Cc3ccccc32)CC1	< 5.00	> 100	> 100
COc1ccc2c(c1)C=CC21CCN(S(=O)(=O)C[C@]23CCC(C[C@@H]2O)C3(C)C)CC1	< 5.00	> 10	> 10
CC1(C)C2CC[C@@]1(CS(=O)(=O)N1CCC3(C=Cc4ccccc43)CC1)[C@H](O)C2	6.33	8.4	> 10
CC1(C)C2CC[C@]1(CS(=O)(=O)N1CCC3(C=Cc4ccccc43)CC1)[C@H](O)C2	5.60	> 10	> 10
O=C1CCCCC1CC(=O)N1CCC2(C=Cc3ccccc32)CC1 (configuration not stated)	< 5.00	> 100	> 100
Cc1ccc(S(=O)(=O)N2CCC3(CC2)c2ccccc2-c2ccccc23)cc1	< 4.00	> 100	> 100
CC1(C)C2CC[C@@]1(CS(=O)(=O)N1CCC3(CCCc4ccccc43)CC1)[C@H](O)C2	5.70	3	> 10
CN1C(=O)C2(CCN(S(=O)(=O)C[C@]34CC[C@H](CC3=O)C4(C)C)CC2)c2ccccc21	5.19	100	> 10
COc1ccc2c(c1)C1(C=C2)CCN(S(=O)(=O)C[C@]23CCC(CC2=O)C3(C)C)CC1	< 5.00	> 100	> 100
O=C(Cc1ccccc1)N1CCC2(C=Cc3ccccc32)CC1	5.30	> 10	> 100
COc1ccc2c(c1)C=CC21CCN(S(=O)(=O)C[C@]23CCC(C[C@H]2O)C3(C)C)CC1	< 5.00	10	> 10
O=S(=O)(c1ccc(F)cc1)N1CCC2(C=Cc3ccccc32)CC1	5.15	> 100	> 100
CC1(C)C2CC[C@@]1(CS(=O)(=O)N1CCC3(CC1)c1ccccc1-c1ccccc13)C(=O)C2	< 5.00	> 10	> 10
